This is one part of a sample in which hits are shown more often than they occur.
Lipid droplet: modulators of hepatic lipid droplet formation; AID 1656; AML12 mouse hepatocytes, oleate lipid droplets, BODIPY imaging; inhibition, % at 6.5 µM; hit rate 0.4% among 240,000;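 active = lipid droplet intensity inhibited by at least 50%, with more than 500 cells counted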
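material = mouse AML12 hepatocyte cell line, fixed after treatment | also added = 100 µM oleic acid challenge | doses = compound at 6.5 µM only | schedule = overnight exposure | technique = Image-based BODIPY and DAPI two-channel analysis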
T cruzi inh: T. cruzi replication inhibition; T. cruzi beta-gal in NIH3T3, luminescence, 90 h; inhibition, % (concentration not given with the values); hit rate 1.4% among 300,000; AID 1885;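 active = mean inhibition across valid replicates above about 55%, limit read from the data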;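 note: signal also drops with host cell toxicity which is not excluded here; 0% = plate median of DMSO wells and 100% = zero luminescence signal; higher percent means less beta-gal luminescence so fewer parasites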
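Test system: β-gal T. cruzi (Tulahuen C4) inside NIH/3T3 cells / Quantity: 5,000 cells/well / Measured by: luminescence from GalScreen with 0.05% NP40, read after 60 min / Medium: DMEM plus 2% FBS / Measure: parasite load inhibition, % / Reagent: Tulahuen C4 trypomastigotes, 5000/well / Schedule: co-culture of at least 90 h after 3 h attachment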
MPTP block: inhibitors of mitochondrial permeability transition pore. inhibition, % at 10 µM. AID 602449. hit rate 1.4% among 360,000. isolated mouse mitochondria, Ca2+ swelling absorbance, 30 min;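 active = inhibition of 50% or more, scaled per plate between neutral and stimulator controls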;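 note: 0% = DMSO wells given calcium and 100% = 1 mM EGTA wells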
Redox H2O2 prof: compounds producing H2O2 with reducing agent – biochemical, NIH compound library profiling, artefact control for MLSCN library redox annotation, primary screen; DTT-dependent redox cycling H2O2, phenol red/HRP absorbance; 100% = 100 µM peroxide control, 0% = buffer; activation, % at 10 µM; hit rate 0.03% among 200,000; AID 878;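 active = activation of at least 50% relative to the plate's high and low controls in the primary single-dose screen; inactive = activation below 50%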;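 note: compound incubated with DTT at 0.8 mM final as the reducing agent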
Lmaj promast: inhibitors of Leishmania major promastigote growth; Leishmania major promastigotes, resazurin fluorescence viability; inhibition, % at 10 µM; hit rate 9% among 200,000; AID 1063; in the data active = inhibition above about 50%;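 note: promastigotes grown with compound for 44 hours at 28 °C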
Rh123 counter: mitochondrial membrane potential, counter-screen; isolated mitochondria, Rhodamine 123 fluorescence; shares compounds with MPTP block; inhibition, % at 10 µM; hit rate 78% among 5,000; in the data active = inhibition above about 22%;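 note: 0% = DMSO vehicle and 100% = positive control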
* = called active by the depositor; ! = a repeat was not active.

For O=C(O)c1ccc(N=N/C(=N\Nc2ccc(C(=O)O)cc2)c2ccccc2)cc1 the results were T cruzi inh -3 and MPTP block 3.
CCC(C)NS(=O)(=O)c1ccc(S(=O)(=O)N2CCCC3(CCCCC3)C2)cc1 (stereo not drawn) was read as Lipid droplet -18, T cruzi inh 50, MPTP block 88*, Redox H2O2 prof 2, Lmaj promast 28 and Rh123 counter 100*.
O=S(=O)(c1cccc2cccnc12)N1CCN(c2ccccc2)CC1 was read as Lipid droplet 10, T cruzi inh 4, MPTP block -2, Redox H2O2 prof 0 and Lmaj promast 8.
`Cc1ccc(NNc2c(C)nc3ccccc3nc2=O)cc1` gave Lipid droplet 15, T cruzi inh -22, MPTP block 0, Redox H2O2 prof -2 and Lmaj promast -6.
`N#Cc1cccc(C#N)c1Oc1ccc(S(=O)(=O)Nc2ccc(Cl)cc2)cc1` gave Lipid droplet -15, T cruzi inh 30, MPTP block 77* and Rh123 counter 45*.
COc1ccc(-n2c(=O)c3ccccc3n(CC(=O)c3ccccc3)c2=O)cc1OC was read as Lipid droplet 6, T cruzi inh -3, MPTP block 2, Redox H2O2 prof 0 and Lmaj promast 0.
Screening COc1ccc(C)cc1S(=O)(=O)N(CC(=O)O)c1ccccc1 returned Lipid droplet -5, T cruzi inh -8, MPTP block -1, Redox H2O2 prof -1 and Lmaj promast -7.
Screening CCN1CCN(C2=C(NS(=O)(=O)c3ccc(NC(C)=O)cc3)C(=O)c3ccccc3C2=O)CC1 returned Lipid droplet -1, T cruzi inh 0 and MPTP block 0.
Screening CCCCNc1c(-c2ccc(OC)c(SC(C)CC)c2)nc2ccc(C)cn12 (stereo not drawn) returned MPTP block 59*! and Rh123 counter 99*.
For CCCCNC(=O)C(NC(=O)c1ccc(-c2ccccc2)cc1)C(=O)c1ccccc1 (stereo not drawn) the results were MPTP block 4.
Cc1cc(C)cc(NC(=O)Nc2ccccc2N2CCCCC2)c1 was read as T cruzi inh 27, MPTP block 63* and Rh123 counter 61*.
For CCCc1c(C(=O)N/N=C/c2ccco2)nnn1-c1nonc1N the results were Lipid droplet -19, T cruzi inh 8 and MPTP block 0.
`CCCCNC(=O)c1cccnc1SCC(=O)Nc1ccccc1OC` gave Lipid droplet -11, T cruzi inh -1, MPTP block 0, Redox H2O2 prof 0 and Lmaj promast 3.
`CC(=O)c1cccc(OCC(=O)Nc2cccc(C(=O)Nc3c(C)n(C)n(-c4ccccc4)c3=O)c2)c1` gave MPTP block 0.
For Cc1ccc(OCC(=O)Nc2cccc(S(=O)(=O)N3CCCCC3)c2)c([N+](=O)[O-])n1 the results were Lipid droplet -2, T cruzi inh 21, MPTP block 2, Redox H2O2 prof 0 and Lmaj promast 14.
Screening O=C(Nc1ccc(Cl)c(Cl)c1)OCc1cccnc1 returned Lipid droplet -3, T cruzi inh 65*, MPTP block 90*, Redox H2O2 prof -1, Lmaj promast 3 and Rh123 counter 95*.
`N#C/C(=C/c1ccc(N2CCCC2)c([N+](=O)[O-])c1)c1nc2ccccc2[nH]1` gave T cruzi inh 11, MPTP block 53*, Redox H2O2 prof 1, Lmaj promast -4 and Rh123 counter 35*.
Screening Cc1ccc(C(=O)N2CCCCC2)cc1S(=O)(=O)N1CCOCC1 returned Lipid droplet 4, T cruzi inh -1 and MPTP block -1.
Cc1cc(Br)ccc1NC(=O)C(C)c1ccc([N+](=O)[O-])cc1 (stereo not drawn) was read as Lipid droplet -6, T cruzi inh -18, MPTP block 54*, Redox H2O2 prof 1, Lmaj promast 35 and Rh123 counter 69*.
`COc1ccc(C(=O)C2CCCN(Cc3cccn3-c3cccnc3)C2)cc1OC` (stereo not drawn) gave Lipid droplet -5, T cruzi inh 10, MPTP block 2, Redox H2O2 prof -2 and Lmaj promast 8.
For COc1ccccc1NC(=O)c1cc2cc(Br)ccc2cc1O the results were Lipid droplet 14, T cruzi inh 0, MPTP block 80* and Rh123 counter 28*.
`CCc1cc(=S)n2c([nH]c3ccccc32)c1C#N` gave Lipid droplet -3, T cruzi inh -8, MPTP block 101*, Redox H2O2 prof 0, Lmaj promast -15 and Rh123 counter 68*.
Screening Cc1cccc(NC(=O)CSCC(=O)NCc2ccco2)c1 returned Lipid droplet 8, T cruzi inh -4 and MPTP block -2.
For Cc1ccn(CCC(=O)NC2CC(C)(C)Cc3c2cnn3-c2ccccc2C)n1 (stereo not drawn) the results were Lipid droplet -5, T cruzi inh 29 and MPTP block -1.
For CC(=O)c1cccc(NC(=S)NC2CCCCCCC2)c1 the results were Lipid droplet -5, MPTP block 50* and Rh123 counter 99*.
`C/C(=C\c1ccccc1)C(=O)Nc1nc2ccc([N+](=O)[O-])cc2s1` gave Lipid droplet -2, T cruzi inh -12, MPTP block 53*, Redox H2O2 prof 0, Lmaj promast 32 and Rh123 counter 66*.
Screening CCCN(CCC)S(=O)(=O)c1cc2c3c(c1)CCN3C(=O)CC2 returned Lipid droplet -1, T cruzi inh -3 and MPTP block -1.
Screening NS(=O)(=O)c1ccc(N2C(=O)CCCC2=O)cc1 returned MPTP block 1.
For CC(C)c1ccc(NC(=O)N(CCc2nc3ccccc3[nH]2)C2CCCC2)cc1 the results were T cruzi inh 21, MPTP block 58*, Redox H2O2 prof 2, Lmaj promast 43 and Rh123 counter 81*.
CCCCCCc1cc2cc(S(=O)(=O)c3ccc(Cl)cc3)c(=O)oc2cc1O was read as Lipid droplet -44, T cruzi inh -1, MPTP block 101*, Redox H2O2 prof 0, Lmaj promast -7 and Rh123 counter 94*.
`O=C(Nc1cccs1)Nc1c(F)c(F)c(F)c(F)c1F` gave Lipid droplet -35, T cruzi inh -11, MPTP block 96*, Redox H2O2 prof 0, Lmaj promast 55* and Rh123 counter 84*.
For Cc1cc(Nc2ccc([N+](=O)[O-])cc2)nc2ccccc12 the results were Lipid droplet 3, T cruzi inh 28, MPTP block 76*, Redox H2O2 prof -1, Lmaj promast -5 and Rh123 counter 58*.
Screening Cc1cc(N2CCCCC2)nc(NCc2ccccc2)n1 returned T cruzi inh 56*, MPTP block 55*, Redox H2O2 prof 1, Lmaj promast 75* and Rh123 counter 88*.
